Measurements reported in ChEMBL document CHEMBL1141563, “Novel inhibitors of the Gardos channel for the treatment of sickle cell disease” (J Med Chem, 2008).
Converted amounts (≈) assume the structure as drawn.

Columns and labels:
[1] = molecular target: T1, Intermediate conductance calcium-activated potassium channel protein 4 (Homo sapiens, UniProt O15554); experiment: Inhibition of Gardos channel in human RBC assessed as inhibition of ionomycin-stimulated [86Rb] efflux
CYP3A4 = CYP3A4 (Homo sapiens, UniProt P08684); experiment: Inhibition of CYP3A4 at 10 uM; assay type: ADME
Sequence of CYP3A4 (P08684 whole entry): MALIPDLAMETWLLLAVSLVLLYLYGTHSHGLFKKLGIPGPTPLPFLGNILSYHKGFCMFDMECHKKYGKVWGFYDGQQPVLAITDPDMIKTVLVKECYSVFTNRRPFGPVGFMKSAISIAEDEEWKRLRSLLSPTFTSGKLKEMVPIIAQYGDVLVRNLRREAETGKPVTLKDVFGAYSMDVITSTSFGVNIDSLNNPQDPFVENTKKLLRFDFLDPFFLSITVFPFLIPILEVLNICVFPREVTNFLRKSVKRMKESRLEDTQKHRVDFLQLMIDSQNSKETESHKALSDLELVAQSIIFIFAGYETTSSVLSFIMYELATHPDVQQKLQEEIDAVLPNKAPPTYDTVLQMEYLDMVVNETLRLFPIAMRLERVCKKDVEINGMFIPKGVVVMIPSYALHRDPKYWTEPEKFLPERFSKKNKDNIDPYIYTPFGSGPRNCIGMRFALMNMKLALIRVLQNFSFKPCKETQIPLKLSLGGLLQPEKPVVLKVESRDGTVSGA

hERG (KCNH2) = hERG (KCNH2) (Homo sapiens, UniProt Q12809); experiment: Inhibition of human ERG at 10 uM
Sequence of hERG (KCNH2) (Q12809 whole entry): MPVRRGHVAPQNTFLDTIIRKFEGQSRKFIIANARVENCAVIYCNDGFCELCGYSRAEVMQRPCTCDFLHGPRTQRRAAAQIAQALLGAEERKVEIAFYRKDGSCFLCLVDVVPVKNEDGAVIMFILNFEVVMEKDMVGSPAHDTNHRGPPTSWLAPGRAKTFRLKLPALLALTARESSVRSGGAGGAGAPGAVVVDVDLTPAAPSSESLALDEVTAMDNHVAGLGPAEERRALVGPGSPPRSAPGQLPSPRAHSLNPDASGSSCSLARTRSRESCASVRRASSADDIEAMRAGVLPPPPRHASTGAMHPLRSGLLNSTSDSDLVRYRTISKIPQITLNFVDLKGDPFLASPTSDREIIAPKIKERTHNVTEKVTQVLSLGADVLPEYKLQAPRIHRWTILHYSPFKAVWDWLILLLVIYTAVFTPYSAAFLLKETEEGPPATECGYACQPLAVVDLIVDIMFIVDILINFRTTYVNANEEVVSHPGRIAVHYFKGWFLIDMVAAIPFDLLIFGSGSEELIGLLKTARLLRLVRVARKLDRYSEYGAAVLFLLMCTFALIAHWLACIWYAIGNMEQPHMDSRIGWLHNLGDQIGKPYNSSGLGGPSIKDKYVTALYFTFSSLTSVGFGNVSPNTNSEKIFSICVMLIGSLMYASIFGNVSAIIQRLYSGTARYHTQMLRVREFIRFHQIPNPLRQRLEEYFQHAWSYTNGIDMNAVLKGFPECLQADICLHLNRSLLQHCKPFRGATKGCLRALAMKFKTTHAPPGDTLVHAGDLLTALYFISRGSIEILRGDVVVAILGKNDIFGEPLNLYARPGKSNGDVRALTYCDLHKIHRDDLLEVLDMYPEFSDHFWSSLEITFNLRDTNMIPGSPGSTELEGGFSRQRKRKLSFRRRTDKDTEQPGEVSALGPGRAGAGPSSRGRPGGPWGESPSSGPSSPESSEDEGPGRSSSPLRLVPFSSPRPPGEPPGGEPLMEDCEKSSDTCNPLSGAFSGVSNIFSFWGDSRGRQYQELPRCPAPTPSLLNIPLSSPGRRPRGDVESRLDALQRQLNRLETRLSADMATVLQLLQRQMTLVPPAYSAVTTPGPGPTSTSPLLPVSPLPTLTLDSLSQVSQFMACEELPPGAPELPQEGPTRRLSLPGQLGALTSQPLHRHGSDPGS

Liver = experiment: Intrinsic clearance in rat liver microsome S9 fraction as % compound remaining after incubation; assay type: ADME, subcellular
[2] = Solubility by shake-flask method; assay type: physicochemical
Summary of the method: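 Modified shake-flask method: about 1 mg compound shaken overnight in 1 mL PBS, pH 6.8. Supernatant analysed by LC/MS/MS; 2 measurements.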

Mus musculus [3] = experiment: Effect on gardos channel activity in SAD1 mouse model assessed by measuring [86Rb]/L of cells at 20 mg/kg, po bid after 14 days; assay type: functional
Mus musculus [4] = experiment: Effect on hematocrit levels in SAD1 mouse model at 20 mg/kg, po bid after 7 days; assay type: functional
Summary of the method: (§1)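 Transgenic SAD-1 mice of both sexes, 3–6 months, 25–30 g, given vehicle or compound by oral gavage twice daily. Blood parameters taken at baseline and at days 7 and 14 (20 mg/kg arm) or days 11 and 21 (10 mg/kg arm). Hematocrit measured by micro-Hct centrifugation; cells washed three times in PBS (330 mOsm) at 25 °C.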

[5] = Cmax in Sprague-Dawley rat at 1 mg/kg, iv or 10 mg/kg, po; assay type: ADME, organism-based; details: in vivo
Summary of the method: (§2)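 Male Sprague-Dawley rats (251–299 g), n = 3 per time point. Dosed 1 mg/Kg IV by tail vein in PEG-400/cremophor-EL, or 10 mg/Kg by oral gavage in 0.5% aqueous methylcellulose. Plasma sampled 0.08–24 h (IV) or 0.5–24 h (PO) and quantified by LC-MS, LLOQ 1 ng/mL. Noncompartmental analysis; Cmax and Tmax read from the data; AUC by linear-log trapezoidal rule.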

Mus musculus [6] = experiment: Effect on hematocrit levels in SAD1 mouse model at 20 mg/kg, po bid after 14 days; assay type: functional; summary of the method: as §1
[7] = Tmax in Sprague-Dawley rat at 1 mg/kg, iv or 10 mg/kg, po; assay type: ADME, organism-based; details: in vivo; summary of the method: as §2
Mus musculus [8] = experiment: Effect on gardos channel activity in SAD1 mouse model assessed by measuring [86Rb]/L of cells at 20 mg/kg, po bid after 7 days; assay type: functional
Mus musculus [9] = experiment: Effect on mean corpuscular hemoglobin concentration in SAD1 mouse model at 20 mg/kg, po bid after 14 days; assay type: functional; summary of the method: as §1
[10] = Half life in Sprague-Dawley rat at 1 mg/kg, iv or 10 mg/kg, po; assay type: ADME, organism-based; details: in vivo; summary of the method: as §2
Mus musculus [11] = experiment: Effect on mean corpuscular hemoglobin concentration in SAD1 mouse model at 20 mg/kg, po bid after 7 days; assay type: functional; summary of the method: as §1
[12] = molecular target: T1, Intermediate conductance calcium-activated potassium channel protein 4; experiment: Inhibition of Gardos channel in human RBC assessed as […] at 10 uM
Mus musculus [13] = experiment: Effect on mean corpuscular hemoglobin concentration in SAD1 mouse model at 10 mg/kg, po bid after 11 days; assay type: functional; summary of the method: as §1
Mus musculus [14] = experiment: Effect on hematocrit levels in SAD1 mouse model at 10 mg/kg, po bid after 11 days; assay type: functional; summary of the method: as §1
Mus musculus [15] = experiment: Effect on gardos channel activity in SAD1 mouse model at 10 mg/kg, po bid after 11 days; assay type: functional
Mus musculus [16] = experiment: Effect on mean corpuscular hemoglobin concentration in SAD1 mouse model at 10 mg/kg, po bid after 21 days; assay type: functional; summary of the method: as §1
Mus musculus [17] = experiment: Effect on gardos channel activity in SAD1 mouse model at 10 mg/kg, po bid after 21 days; assay type: functional
Mus musculus [18] = experiment: Effect on hematocrit levels in SAD1 mouse model at 10 mg/kg, po bid after 21 days; assay type: functional; summary of the method: as §1
[19] = Bioavailability in Sprague-Dawley rat at 1 mg/kg, iv or 10 mg/kg, po; assay type: ADME, organism-based; details: in vivo; summary of the method: as §2

T1 sequence (O15554 whole entry): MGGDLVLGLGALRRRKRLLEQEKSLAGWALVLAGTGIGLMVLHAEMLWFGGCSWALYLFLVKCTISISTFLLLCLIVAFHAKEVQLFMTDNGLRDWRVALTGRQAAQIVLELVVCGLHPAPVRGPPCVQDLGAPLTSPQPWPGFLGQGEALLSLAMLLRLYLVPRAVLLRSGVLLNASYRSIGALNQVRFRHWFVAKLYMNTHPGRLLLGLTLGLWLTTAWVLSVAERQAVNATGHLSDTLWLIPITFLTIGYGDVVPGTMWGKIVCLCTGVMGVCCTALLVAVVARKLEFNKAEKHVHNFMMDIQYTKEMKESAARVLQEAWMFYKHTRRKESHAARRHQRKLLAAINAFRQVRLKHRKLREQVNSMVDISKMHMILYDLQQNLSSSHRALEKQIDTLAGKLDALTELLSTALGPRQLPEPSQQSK

SMILES | IC50 [1] [nM] | Compound remaining (Liver) [%] | solubility thermodynamic [2] [µM] | further results
CNC(=O)C(c1ccccc1)(c1ccccc1)c1ccccc1 | 550 |  |  | inhibition at 10 µM (CYP3A4): < 20%; inhibition at 10 µM (hERG (KCNH2)): < 20%
NC(=O)C(c1ccc(F)cc1)(c1ccc(F)cc1)c1ccccc1F | 10 | 62 | 8.3 (≈ 2.83 µg/mL) | 
NC(=O)C(c1ccccc1)(c1ccccc1)c1ccc(F)cc1 | 40 | 58 | 2.9 (≈ 0.886 µg/mL) | 
NC(=O)C(c1ccc(F)cc1)(c1ccccc1F)c1ccccc1F | 15 | 46 | 6.8 (≈ 2.32 µg/mL) | 
CCNC(=O)C(c1ccccc1)(c1ccccc1)c1ccccc1 | 1750 |  |  | 
NC(=O)C(c1ccc(F)cc1)(c1ccc(F)cc1)c1cccc(F)c1 | 17 | 19 | 4.1 (≈ 1.4 µg/mL) | 
NC(=O)C(c1ccc(F)cc1)(c1cccc(F)c1)c1cccc(F)c1 | 15 |  |  | 
NC(=O)C(c1ccccc1)(c1ccccc1)c1ccc(F)c(F)c1 | 14 | 63 | 4.3 (≈ 1.39 µg/mL) | 
NC(=O)C(c1ccccc1)(c1cccc(F)c1)c1cccc(F)c1 |  | 43 | 1.2 (≈ 0.388 µg/mL) | 
O=C(O)C(c1ccccc1)(c1ccccc1)c1ccccc1 | > 10000 |  |  | 
NC(=O)C(c1ccc(F)cc1)(c1ccc(F)cc1)c1ccc(F)cc1 | 14 | 25 | 2.6 (≈ 0.887 µg/mL) | 
NC(=O)C(c1ccccc1)(c1ccccc1)c1ccccc1F |  | 61 | 10.6 (≈ 3.24 µg/mL) | 
NC(=O)C(c1ccccc1)(c1ccc(F)cc1)c1ccccc1F (stereo unspecified) | 9 | 40 | 5.8 (≈ 1.88 µg/mL) | Activity (Mus musculus [3]): 2 mmol; Activity (Mus musculus [4]): 44.5%; Cmax [5]: 250 ng/mL; Activity (Mus musculus [6]): 47%; Tmax [7]: 2 h; Activity (Mus musculus [8]): 4 mmol; Activity (Mus musculus [9]): 27 g/dL; inhibition at 10 µM (CYP3A4): < 20%; half-life [10]: 2.5 h; Activity (Mus musculus [11]): 34 g/dL
NC(=O)C(c1ccccc1)(c1ccccc1F)c1ccccc1F | 30 | 48 | > 31 | 
NC(=O)C(c1cccc(F)c1)(c1cccc(F)c1)c1cccc(F)c1 | 13 | 36 | 3.4 (≈ 1.16 µg/mL) | 
c1ccc(C(C2=NCCO2)(c2ccccc2)c2ccccc2)cc1 | 4300 |  |  | 
NC(=O)C(c1ccccc1)(c1ccccc1)c1ccc(F)cc1F |  | 44 | 1.8 (≈ 0.582 µg/mL) | 
O=C1Nc2ccccc2C1(c1ccccc1)c1ccccc1 |  |  |  | inhibition [12]: < 20%
COC(=O)C(c1ccccc1)(c1ccccc1)c1ccccc1 | 330 |  |  | 
NC(=O)C(c1ccccc1)(c1ccc(F)cc1)c1ccc(F)cc1 [SENICAPOC] |  | 51 | 3.8 (≈ 1.23 µg/mL) | Activity (Mus musculus [13]): 29.5 g/dL; Activity (Mus musculus [14]): 50.9%; Activity (Mus musculus [15]): 3 mmol; Cmax [5]: 400 ng/mL; Activity (Mus musculus [16]): 30.3 g/dL; Tmax [7]: 4 h; Activity (Mus musculus [17]): 1.5 mmol; Activity (Mus musculus [18]): 49.9%; inhibition at 10 µM (CYP3A4): < 20%; half-life [10]: 1 h; bioavailability [19]: 51%
CN(C)C(=O)C(c1ccccc1)(c1ccccc1)c1ccccc1 | 3150 |  |  | 
